In brackets after ≈: the same amount, converted by molar mass.
Legend:
Format in all cases: functional
[1] = test system: Cryptococcus neoformans; experiment: Antifungal activity against Cryptococcus neoformans ATCC 32264 after 48 hrs by broth microdilution technique; settings: ATCC 32264, 48 h
Method in brief: (§1)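 Yeasts were tested by CLSI broth microdilution in RPMI-1640 buffered to pH 7.0 with MOPS, with compound from 250 down to 0.98 in DMSO stocks. Trays were held at 30 °C in a moist, dark chamber. MIC100, the lowest concentration giving total visual inhibition against the growth control, was read by eye at 48 h.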

[2] = test system: Aspergillus flavus; experiment: Antifungal activity against Aspergillus flavus ATCC 9170 after 48 hrs by broth microdilution technique; settings: ATCC 9170, 48 h
Method in brief: (§2)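 Moulds and dermatophytes were run by CLSI broth microdilution in MOPS-buffered RPMI-1640 at pH 7.0. Aspergillus was incubated at 30 °C and dermatophytes at 28–30 °C, in a moist, dark chamber. MIC100, the lowest concentration with no visible growth, was read visually at a time set by growth of the control fungus.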

[3] = test system: Candida albicans; experiment: Antifungal activity against Candida albicans CCC 125 after 48 hrs by broth microdilution technique; settings: CCC 125, 48 h
[4] = test system: Cryptococcus neoformans; experiment: Antifungal activity against Cryptococcus neoformans IM 972751 after 48 hrs by broth microdilution technique; settings: IM 972751, 48 h
Method in brief: (§3)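 C. neoformans was tested by 96-well RPMI-1640 microdilution, with DMSO-matched growth and sterility control wells. Plates were incubated 48 h at 30 °C in a moist, dark chamber and read at OD405. % inhibition = 100 − (CTW − SCW)/(GCW − SCW), in duplicate. For the clinical isolates, MIC80 and MIC50 are the lowest concentrations giving 80% and 50% inhibition.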

[5] = test system: Aspergillus niger; experiment: Antifungal activity against Aspergillus niger ATCC 9029 after 48 hrs by broth microdilution technique; settings: ATCC 9029, 48 h; method in brief: as §2
[6] = test system: Candida albicans; experiment: Antifungal activity against Candida albicans CCC 126 after 48 hrs by broth microdilution technique; settings: CCC 126, 48 h
[7] = test system: Cryptococcus neoformans; experiment: Antifungal activity against Cryptococcus neoformans IM 983040 after 48 hrs by broth microdilution technique; settings: IM 983040, 48 h; method in brief: as §3
[8] = test system: Nannizzia gypsea; experiment: Antifungal activity against Microsporum gypseum CCC 115 after 48 hrs by broth microdilution technique; settings: CCC 115, 48 h; method in brief: as §2
[9] = test system: Cryptococcus neoformans; experiment: Antifungal activity against Cryptococcus neoformans IM 972724 after 48 hrs by broth microdilution technique; settings: IM 972724, 48 h; method in brief: as §3
[10] = test system: Candida parapsilosis; experiment: Antifungal activity against Candida parapsilosis CCC 124 after 48 hrs by broth microdilution technique; settings: Lodderomyces parapsilosis, CCC 124, 48 h
[11] = test system: Candida albicans; experiment: Antifungal activity against Candida albicans CCC 130 after 48 hrs by broth microdilution technique; settings: CCC 130, 48 h
[12] = test system: Cryptococcus neoformans; experiment: Antifungal activity against Cryptococcus neoformans IM 00319 after 48 hrs by broth microdilution technique; settings: IM 00319, 48 h; method in brief: as §3
[13] = test system: Cryptococcus neoformans; experiment: Antifungal activity against Cryptococcus neoformans IM 983036 after 48 hrs by broth microdilution technique; settings: IM 983036, 48 h; method in brief: as §3
[14] = test system: Cryptococcus neoformans; experiment: Antifungal activity against Cryptococcus neoformans IM 042074 after 48 hrs by broth microdilution technique; settings: IM 042074, 48 h; method in brief: as §3
[15] = test system: Candida albicans; experiment: Antifungal activity against Candida albicans CCC 129 after 48 hrs by broth microdilution technique; settings: CCC 129, 48 h
[16] = test system: Trichophyton rubrum; experiment: Antifungal activity against Trichophyton rubrum CCC 113 after 48 hrs by broth microdilution technique; settings: CCC 113, 48 h
[17] = test system: Trichophyton mentagrophytes; experiment: Antifungal activity against Trichophyton mentagrophytes ATCC 9972 after 48 hrs by broth microdilution technique; settings: ATCC 9972, 48 h; method in brief: as §2
[18] = test system: Pichia kudriavzevii; experiment: Antifungal activity against Candida krusei CCC 117 after 48 hrs by broth microdilution technique; settings: CCC 117, 48 h
[19] = test system: Nakaseomyces glabratus; experiment: Antifungal activity against Candida glabrata CCC 115 after 48 hrs by broth microdilution technique; settings: CCC 115, 48 h
[20] = test system: Candida albicans; experiment: Antifungal activity against Candida albicans CCC 128 after 48 hrs by broth microdilution technique; settings: CCC 128, 48 h
[21] = test system: Saccharomyces cerevisiae; experiment: Antifungal activity against Saccharomyces cerevisiae ATCC 9763 after 48 hrs by broth microdilution technique; settings: ATCC 9763, 48 h; method in brief: as §1
[22] = test system: Candida tropicalis; experiment: Antifungal activity against Candida tropicalis CCC 131 after 48 hrs by broth microdilution technique; settings: CCC 131, 48 h
[23] = test system: Aspergillus fumigatus; experiment: Antifungal activity against Aspergillus fumigatus ATCC 26934 after 48 hrs by broth microdilution technique; settings: ATCC 26934, 48 h; method in brief: as §2
[24] = test system: Candida albicans; experiment: Antifungal activity against Candida albicans CCC 127 after 48 hrs by broth microdilution technique; settings: CCC 127, 48 h
[25] = test system: Candida albicans; experiment: Antifungal activity against Candida albicans ATCC 10231 after 48 hrs by broth microdilution technique; settings: ATCC 10231, 48 h; method in brief: as §1

| SMILES | MIC [1] | MIC [2] | MIC [5] | MIC [8] | MIC [16] | MIC [17] | MIC [21] | MIC [23] | MIC [25] | also measured |
| --- | --- | --- | --- | --- | --- | --- | --- | --- | --- | --- |
| C[C@@H]1[C@H](O)[C@@H](C)/C=C/C=C/C=C/C=C/C=C/C=C/C=C/[C@H](O[C@@H]2O[C@H](C)[C@@H](O)[C@H](N)[C@@H]2O)C[C@@H]2O[C@](O)(C[C@@H](O)C[C@@H](O)[C@H](O)CC[C@@H](O)C[C@@H](O)CC(=O)O[C@H]1C)C[C@H](O)[C@H]2C(=O)O [AMPHOTERICIN B] | 0.25 mg/L (≈ 0.271 µM) | 0.49 mg/L (≈ 0.53 µM) | 0.49 mg/L (≈ 0.53 µM) | 0.12 mg/L (≈ 0.13 µM) | 0.06 mg/L (≈ 0.0649 µM) | 0.06 mg/L (≈ 0.0649 µM) | 0.49 mg/L (≈ 0.53 µM) | 0.49 mg/L (≈ 0.53 µM) | 0.98 mg/L (≈ 1.06 µM) | MIC80 [1]: 0.25 mg/L (≈ 0.271 µM); MIC80 [3]: 0.78 mg/L (≈ 0.844 µM); MIC80 [4]: 0.25 mg/L (≈ 0.271 µM); MIC80 [6]: 1.56 mg/L (≈ 1.69 µM); MIC80 [7]: 0.13 mg/L (≈ 0.141 µM); MIC80 [9]: 0.06 mg/L (≈ 0.0649 µM); MIC80 [10]: 0.78 mg/L (≈ 0.844 µM); MIC80 [11]: 0.5 mg/L (≈ 0.541 µM); MIC80 [12]: 0.25 mg/L (≈ 0.271 µM); MIC80 [13]: 0.13 mg/L (≈ 0.141 µM); MIC80 [14]: 0.25 mg/L (≈ 0.271 µM); MIC80 [15]: 0.78 mg/L (≈ 0.844 µM); MIC80 [18]: 0.39 mg/L (≈ 0.422 µM); MIC80 [19]: 0.39 mg/L (≈ 0.422 µM); MIC80 [20]: 1.56 mg/L (≈ 1.69 µM); MIC80 [22]: 0.5 mg/L (≈ 0.541 µM); MIC80 [24]: 0.78 mg/L (≈ 0.844 µM); MIC80 [25]: 1 mg/L (≈ 1.08 µM) |
| CC(=O)N1CCN(c2ccc(OCC3COC(Cn4ccnc4)(c4ccc(Cl)cc4Cl)O3)cc2)CC1 (stereo not given) [KETOCONAZOLE] | 0.25 mg/L (≈ 0.47 µM) | 0.12 mg/L (≈ 0.226 µM) | 0.25 mg/L (≈ 0.47 µM) | 0.06 mg/L (≈ 0.113 µM) | 0.03 mg/L (≈ 0.0565 µM) | 0.03 mg/L (≈ 0.0565 µM) | 0.49 mg/L (≈ 0.922 µM) | 0.49 mg/L (≈ 0.922 µM) | 0.49 mg/L (≈ 0.922 µM) | – |
| CN(C/C=C/C#CC(C)(C)C)Cc1cccc2ccccc12 [TERBINAFINE] | 0.49 mg/L (≈ 1.68 µM) | 0.98 mg/L (≈ 3.36 µM) | 1.96 mg/L (≈ 6.73 µM) | 0.04 mg/L (≈ 0.137 µM) | 0.01 mg/L (≈ 0.0343 µM) | 0.03 mg/L (≈ 0.103 µM) | 3.9 mg/L (≈ 13.4 µM) | 0.98 mg/L (≈ 3.36 µM) | 1.95 mg/L (≈ 6.69 µM) | – |
